The list is not random: actives were taken first. Their share in the collection is about 1.9%.
TLR9-MyD88 inh – blocks human TLR9 binding to MyD88 | Q9NR96+Q99836 | inhibition, % at 4.98 µM | 340,000 tested, 0.21% active | CHO BLA complementation TLR9-MyD88, CCF4 FRET ratio;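 active means inhibition above the mean over all tested compounds plus 3 SD, cut at about 21% in these data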
MC4R barr agon – agonists of human melanocortin 4 receptor (MC4R) beta-arrestin; P32245; U2OS MC4R beta-arrestin complementation, luminescence; percent of melanotan II response, DMSO zero; activation, % at 8.9 µM; 360,000 tested, 0.98% active; AID 540308;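 active means activation above a per-plate cutoff, the mean activation of sample wells on that plate plus 3 SD, cut at about 8% in these data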
MC4R antag cAMP – antagonists of human melanocortin 4 receptor (MC4R). P32245. MC4R-expressing cells, MTII-stimulated cAMP, LANCE TR-FRET. inhibition, % at 6.5 µM. 360,000 tested, 0.48% active. AID 540295;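 active means inhibition above its plate's cutoff, the mean of tested wells on that plate plus 3 SD, cut at about 29% in these data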
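Material: U2OS-MC4R stable cell line | Reagent: Melanotan II challenge after compound preincubation | Doses: One concentration, 6.5 µM nominal | Incubation: 30-min compound preincubation, 1-h Melanotan II challenge, 1-h detection, room temperature | Signal: TR-FRET cAMP assay | Replicates: One well per compound, no replicates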
NTR1 agonist – activates human neurotensin receptor 1. 330,000 tested, 0.17% active. activation, % at 20 µM. NTR1-U2OS beta-arrestin-GFP spot imaging, agonist mode. AID 493036. P30989;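 active means activation at or above 40% of the spot to cytoplasm intensity ratio, with at least 20 cells analyzed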
TLR4 MyD88 comp – inhibitors of human TLR4-MyD88 binding; O00206+Q99836; HeLa CL3-4 TLR4/MyD88 BLA complementation, FRET ratio; inhibition, % at 8.4 µM; 200,000 tested, 0.18% active; in the data active means inhibition above about 25%
NOD2 RIPK2 PPI – blocks binding of human NOD2 to RIPK2 | O43353 | CHO BLA complementation NOD2-RIPK2, CCF4 ratio | inhibition, % at 4.98 µM | 360,000 tested, 0.38% active; in the data active means inhibition above about 21%
Target sequence (O43353 whole entry, looked up): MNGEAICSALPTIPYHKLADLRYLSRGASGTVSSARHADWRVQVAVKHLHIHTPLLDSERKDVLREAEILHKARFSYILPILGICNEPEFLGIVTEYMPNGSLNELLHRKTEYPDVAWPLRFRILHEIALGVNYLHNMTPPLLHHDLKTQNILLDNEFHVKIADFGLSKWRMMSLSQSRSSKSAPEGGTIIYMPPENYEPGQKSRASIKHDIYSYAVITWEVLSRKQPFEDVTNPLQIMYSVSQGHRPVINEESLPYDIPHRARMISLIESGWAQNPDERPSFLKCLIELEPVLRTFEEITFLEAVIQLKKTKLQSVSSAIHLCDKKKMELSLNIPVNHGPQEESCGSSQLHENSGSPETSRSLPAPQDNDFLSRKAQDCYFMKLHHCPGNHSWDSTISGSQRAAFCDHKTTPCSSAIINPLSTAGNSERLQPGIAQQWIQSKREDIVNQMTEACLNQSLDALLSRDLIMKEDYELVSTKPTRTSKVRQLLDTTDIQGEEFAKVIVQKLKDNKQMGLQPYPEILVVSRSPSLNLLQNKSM
TLR9-MyD88 cf – confirmation of human TLR9-MyD88 binding inhibitors; shares compounds with TLR9-MyD88 inh; CHO TLR9/MyD88 BLA complementation, CCF4 FRET ratio; inhibition, % at 4.98 µM; 680 tested, 51% active;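 active means mean inhibition across three repeats above about 21% taken from the earlier screen, limit read from the data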;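 further: blue over green emission ratio reports constitutive TLR9 MyD88 association via BLA complementation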
BLA counter-1 – counter-screen for TLR9-MyD88 inhibitors: non-selective beta-lactamase inhibitors. shares compounds with TLR9-MyD88 inh. CHO-BLA cells, CCF4 FRET ratio, BLA reporter. inhibition, % at 4.98 µM. 680 tested, 7% active. AID 540251;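 active means mean inhibition above a 50% cutoff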;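 further: counterscreen of TLR9-MyD88 hits on CMV-driven BLA in CHO-K1 cells; higher means less blue over green ratio so more BLA blockade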
TLR9 CHO cytotox – counter-screen for TLR9-MyD88 inhibitors: cytotoxicity in CHO cells. 680 tested, 39% active. shares compounds with TLR9-MyD88 inh. inhibition, % at 4.98 µM. AID 588336. luminescence; in the data active means inhibition above about 11%
cAMP nonselect – counter-screen for MC4R antagonists: nonselective cAMP signaling inhibitors; shares compounds with MC4R antag cAMP; parental U2OS, forskolin cAMP, LANCE TR-FRET; inhibition, % at 6.5 µM; 1,600 tested, 26% active;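 active means mean inhibition over triplicates above the low-control well mean plus 3 SD, set per campaign, cut at about 13% in these data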;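 further: signal is single emission at 671 nm which falls as cellular cAMP rises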
MC4R antag conf – human MC4R cAMP antagonism confirmation; MC4R-expressing cells, MTII-stimulated cAMP, TR-FRET; 1,600 tested, 27% active; AID 602195; inhibition, % at 6.5 µM; shares compounds with MC4R antag cAMP; in the data active means inhibition above about 29%
NOD2 RIPK2 conf – confirmation of human NOD2-RIPK2 interaction inhibitors; shares compounds with NOD2 RIPK2 PPI; CHO cells, NOD2-RIPK2 BLA complementation, CCF4 FRET; inhibition, % at 4.98 µM; 1,200 tested, 70% active; AID 624370;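 active means mean inhibition across replicates above a set limit taken from the earlier primary screen, cut at about 21% in these data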
BLA counter-2 – hits BLA reporter in NOD2-RIPK2 inhibitor counterscreen; shares compounds with NOD2 RIPK2 PPI; CHO BLA reporter, CCF4 FRET ratio; 1,200 tested, 57% active; inhibition, % at 4.98 µM;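 active means mean inhibition above the low-control mean inhibition plus three low-control SD, cut at about 11% in these data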
Numbers stand for hits.

Cc1ccccc1-c1nc(-c2ccc(Br)o2)no1 was read as TLR9-MyD88 inh inactive, MC4R barr agon inactive, MC4R antag cAMP inactive, NTR1 agonist inactive and NOD2 RIPK2 PPI inactive.
O=[N+]([O-])c1ccc(Sc2cccc[n+]2[O-])c2nonc12 was read as TLR9-MyD88 inh 55.4, MC4R barr agon inactive, MC4R antag cAMP 47.7, NOD2 RIPK2 PPI 88.8, TLR9-MyD88 cf 59.0, BLA counter-1 inactive, TLR9 CHO cytotox 100.9, cAMP nonselect 41.9 and MC4R antag conf 60.1.
`CCC1(O)C(=O)OCc2c1cc1n(c2=O)Cc2cc3cc(O)ccc3nc2-1` (stereo not drawn) gave TLR9-MyD88 inh 29.5, MC4R barr agon inactive, MC4R antag cAMP inactive, NOD2 RIPK2 PPI 26.0, TLR9-MyD88 cf inactive, BLA counter-1 inactive, TLR9 CHO cytotox 63.3, NOD2 RIPK2 conf 42.4 and BLA counter-2 33.5.
CCOC(=O)CS(=O)(=O)c1nc(-c2ccc(F)cc2)cc(C(F)(F)F)n1 was read as TLR9-MyD88 inh 42.1, MC4R barr agon inactive, MC4R antag cAMP 32.4, NTR1 agonist inactive, TLR4 MyD88 comp inactive, NOD2 RIPK2 PPI 69.5, TLR9-MyD88 cf 37.0, BLA counter-1 inactive, TLR9 CHO cytotox 99.4, cAMP nonselect inactive and MC4R antag conf inactive.
For C=CCn1c(NC(=O)c2ccc(C)cc2)nc2ccccc21 the results were TLR9-MyD88 inh inactive, MC4R barr agon inactive, MC4R antag cAMP inactive, NTR1 agonist inactive and NOD2 RIPK2 PPI inactive.
O=c1cnn(Cc2ccc(F)cc2)c2ccccc12 was read as TLR9-MyD88 inh inactive, MC4R barr agon inactive, MC4R antag cAMP inactive, NTR1 agonist inactive and NOD2 RIPK2 PPI inactive.
O=c1c(Br)ccc(Br)cc1Br was read as TLR9-MyD88 inh 65.5, MC4R barr agon inactive, MC4R antag cAMP inactive, NOD2 RIPK2 PPI 85.3, TLR9-MyD88 cf 68.5, BLA counter-1 inactive, TLR9 CHO cytotox 98.2, NOD2 RIPK2 conf 100.9 and BLA counter-2 47.8.
COc1ccc([C@H]2C[C@H](n3cc(-c4ccc(F)cc4)nn3)[C@@H](O)CN2CC2CCCCC2)cc1 was read as TLR9-MyD88 inh inactive, MC4R barr agon inactive, MC4R antag cAMP inactive and NOD2 RIPK2 PPI inactive.
`O=C(CCN1C(=O)NC2(CCCC2)C1=O)Nc1ccc(-c2nc3ccccc3s2)cc1` gave TLR9-MyD88 inh inactive, MC4R barr agon inactive, MC4R antag cAMP inactive, NTR1 agonist inactive and NOD2 RIPK2 PPI inactive.
For CCCC(=O)NC1=C(Cl)C(=O)c2ccccc2C1=O the results were TLR9-MyD88 inh 37, MC4R barr agon inactive, MC4R antag cAMP 93, NOD2 RIPK2 PPI 71, TLR9-MyD88 cf 61, BLA counter-1 inactive, TLR9 CHO cytotox 99, cAMP nonselect 78, MC4R antag conf 106, NOD2 RIPK2 conf 90 and BLA counter-2 29.
COc1cc(F)ccc1-c1csc(C(NC(C)=O)c2cccc(F)c2)n1 (stereo not drawn) was read as MC4R barr agon inactive, MC4R antag cAMP inactive and NOD2 RIPK2 PPI inactive.
For Nc1ccc2nc3c(=O)n(C4CCCCC4)c(=O)[nH]c3nc2c1 the results were TLR9-MyD88 inh 35, MC4R barr agon inactive, MC4R antag cAMP inactive, NTR1 agonist inactive, NOD2 RIPK2 PPI 41, TLR9-MyD88 cf inactive, BLA counter-1 inactive, TLR9 CHO cytotox inactive, NOD2 RIPK2 conf 59 and BLA counter-2 66.
`CCC1CCCCN1C(=O)CCc1nnc(C2CCCCC2)o1` (stereo not drawn) gave TLR9-MyD88 inh inactive, MC4R barr agon inactive, MC4R antag cAMP inactive, NTR1 agonist inactive, TLR4 MyD88 comp inactive and NOD2 RIPK2 PPI inactive.
`CCCn1c(SCC(=O)Nc2cc(S(=O)(=O)N3CCOCC3)ccc2OC)n[nH]c1=O` gave TLR9-MyD88 inh inactive, MC4R barr agon inactive, MC4R antag cAMP inactive, NTR1 agonist inactive, TLR4 MyD88 comp inactive and NOD2 RIPK2 PPI inactive.
For COc1ccc(S(=O)(=O)Nc2cccc(-c3ccc4nncn4n3)c2)c(OC)c1 the results were TLR9-MyD88 inh inactive, MC4R barr agon inactive, MC4R antag cAMP inactive, NTR1 agonist inactive and NOD2 RIPK2 PPI inactive.
For CC(=NNc1nc2ccccc2o1)c1cc2ccccc2cn1 the results were TLR9-MyD88 inh 60.0, MC4R barr agon inactive, MC4R antag cAMP inactive, NOD2 RIPK2 PPI 42.7, TLR9-MyD88 cf 67.1, BLA counter-1 66.2, TLR9 CHO cytotox 73.5, NOD2 RIPK2 conf 90.2 and BLA counter-2 91.2.
Screening CCOC(=O)Nc1ccc2c(c1)N(C(=O)CCN(CC)CC)c1ccccc1CC2 returned TLR9-MyD88 inh inactive, MC4R barr agon inactive, MC4R antag cAMP inactive, NTR1 agonist inactive and NOD2 RIPK2 PPI inactive.
`O=C1C=CC(=O)N1CCNc1ncc(C(F)(F)F)cc1Cl` gave TLR9-MyD88 inh 28, MC4R barr agon inactive, MC4R antag cAMP 53, NTR1 agonist inactive, TLR4 MyD88 comp inactive, NOD2 RIPK2 PPI 47, TLR9-MyD88 cf 32, BLA counter-1 inactive, TLR9 CHO cytotox 100, cAMP nonselect inactive, MC4R antag conf inactive, NOD2 RIPK2 conf 86 and BLA counter-2 24.
Screening Cc1cccc(N2C(=O)CC(SC(=Nc3ccccc3)Nc3ccccc3)C2=O)c1 (stereo not drawn) returned TLR9-MyD88 inh inactive, MC4R barr agon inactive, MC4R antag cAMP inactive, NTR1 agonist inactive, TLR4 MyD88 comp inactive and NOD2 RIPK2 PPI inactive.

Screening data: PubChem, several laboratories
